Measured values published in ChEMBL document CHEMBL3627647, “Antibacterial properties of 3-(phenylsulfonyl)-2-pyrazinecarbonitrile” (Bioorg Med Chem Lett, 2015).
Values after ≈ are worked out from the molar mass of the structure shown. Active and inactive are the calls of the source. The calls are words filed in the database; no cut-off is given here. Peptide text beside a SMILES is read from it. * marks the point of attachment. βNA = c1ccc2cc(N*)ccc2c1

What was measured:
[1] = tested on: Enterococcus faecium; test: Antibacterial activity against Enterococcus faecium E007 after overnight incubation by broth microdilution method; type: functional
[2] = tested on: Pseudomonas aeruginosa; test: Antibacterial activity against Pseudomonas aeruginosa PA14 after overnight incubation by broth microdilution method; type: functional
[3] = tested on: Klebsiella pneumoniae; test: Antibacterial activity against Klebsiella pneumoniae ATCC 77326 after overnight incubation by broth microdilution method; type: functional
[4] = tested on: Acinetobacter baumannii; test: Antibacterial activity against Acinetobacter baumannii ATCC 17978 after overnight incubation by broth microdilution method; type: functional
[5] = tested on: Enterobacter sp.; test: Antibacterial activity against Enterobacter sp. KCTC 2625 after overnight incubation by broth microdilution method; type: functional
[6] = tested on: Staphylococcus aureus; test: Antibacterial activity against methicillin-resistant Staphylococcus aureus MW2 after overnight incubation by broth microdilution method; type: functional
Summary of the method: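 Broth microdilution MIC against MRSA MW2 in Müller-Hinton broth.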

[7] = tested on: HEK293; test: Toxicity in HEK293 cells assessed as decrease in cell survival rate after 24 hrs by WST-1 assay; type: cell-based; conditions: human, hek293, 24 h
Summary of the method: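 HEK-293 cells treated with serial dilutions over 1–64 µg/mL; rotenone as positive control; viability read spectrophotometrically from WST-1 conversion to formazan by viable cells.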

[8] = tested on: Klebsiella pneumoniae; test: Antibacterial activity against Klebsiella pneumoniae ATCC 77326 after overnight incubation by microplate checkerbroad assay in presence of polymyxin B; type: functional
Summary of the method: (§1)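 Microplate checkerboard: PSPC at final 1–64 µg/mL crossed with polymyxin B at final 0.063–64 µg/mL; minimum growth-inhibiting concentrations alone and in combination determined and used to calculate FIC index.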

[9] = tested on: Acinetobacter baumannii; test: Ratio of MIC for Acinetobacter baumannii ATCC 17978 in absence of 64 ug/ml efflux pump inhibitor PAbetaN to MIC for Acinetobacter baumannii ATCC 17978 in presence of 64 ug/ml efflux pump inhibitor PAbetaN; type: functional
[10] = tested on: Staphylococcus aureus; test: Bactericidal activity against methicillin-resistant Staphylococcus aureus MW2 at 40 ug/ml measured for 4 hrs by time-kill assay; type: functional
[11] = tested on: Enterobacter sp.; test: Antibacterial activity against Enterobacter sp. KCTC 2625 after overnight incubation by broth microdilution method in presence of 64 ug/ml efflux pump inhibitor PAbetaN; type: functional
[12] = tested on: Staphylococcus aureus; test: Bactericidal activity against methicillin-resistant Staphylococcus aureus MW2 after overnight incubation; type: functional
[13] = Toxicity in HEK293 cells assessed as cell survival rate up to 2 ug/ml after 24 hrs by WST-1 assay relative to control; type: cell-based; conditions: human, read-out: Survival
Summary of the method: (§2)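 HEK-293 cells treated with serial dilutions (1–64 µg/mL); rotenone as positive control. Viability read spectrophotometrically from conversion of WST-1 to formazan.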

[14] = tested on: Pseudomonas aeruginosa; test: Antibacterial activity against Pseudomonas aeruginosa PA14 after overnight incubation by broth microdilution method in presence of 64 ug/ml efflux pump inhibitor PAbetaN; type: functional
[15] = tested on: HEK293; test: Toxicity in HEK293 cells assessed as mortality rate at 4 ug/ml after 24 hrs by WST-1 assay relative to control; type: cell-based; conditions: human, hek293, 24 h; summary of the method: as §2
[16] = tested on: Caenorhabditis elegans; test: Toxicity in Caenorhabditis elegans glp-4(bn2);sek-1 (km4) after 5 days by Sytox Orange staining-based bright field microscopic analysis; type: organism-based; conditions: in vivo, 120 h
Summary of the method: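 Young adult C. elegans glp-4(bn2);sek-1(km4) co-inoculated in 384-well plates with MRSA strain MW2 and 2-fold serial dilutions (0.78–100 µg/mL), DMSO ≤1%; dead worms stained with Sytox Orange, survival from fluorescent worm area relative to total worm area.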

[17] = tested on: Staphylococcus aureus; test: (§3) Antibacterial activity against methicillin-resistant Staphylococcus aureus MW2 infected in young adult stage of Caenorhabditis elegans glp-4(bn2);sek-1 (km4) assessed as prolongation of survival after 5 days by Sytox Orange staining-based bright field microscopic analysis; type: functional; conditions: MW2, 120 h, read-out: MEC
Summary of the method: (§4)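 Young adult C. elegans glp-4(bn2);sek-1(km4) co-inoculated in 384-well plates with MRSA MW2 and 2-fold serial dilutions (0.78–100 µg/mL). DMSO ≤1%; 1% DMSO was the negative control and vancomycin the positive control. Dead worms were stained with Sytox Orange and imaged with brightfield. Survival = fraction of worm area not fluorescent.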

[18] = tested on: Acinetobacter baumannii; test: Antibacterial activity against Acinetobacter baumannii ATCC 17978 after overnight incubation by broth microdilution method in presence of 64 ug/ml efflux pump inhibitor PAbetaN; type: functional
[19] = tested on: Klebsiella pneumoniae; test: Ratio of MIC for Klebsiella pneumoniae ATCC 77326 in absence of 64 ug/ml efflux pump inhibitor PAbetaN to MIC for Klebsiella pneumoniae ATCC 77326 in presence of 64 ug/ml efflux pump inhibitor PAbetaN; type: functional
[20] = tested on: Staphylococcus aureus; test: as §3, with “survival at 50 ug/ml” for “survival”, “analysis relative to control” for “analysis”; type: functional; conditions: MW2, 120 h; summary of the method: as §4
[21] = Toxicity in HEK293 cells assessed as cell survival rate at 64 ug/ml after 24 hrs by WST-1 assay relative to control; type: cell-based; conditions: human, read-out: Survival; summary of the method: as §2
[22] = tested on: Staphylococcus aureus; test: as §3, with “survival at 100 ug/ml” for “survival”, “analysis relative to control” for “analysis”; type: functional; conditions: MW2, 120 h; summary of the method: as §4
[23] = tested on: Staphylococcus aureus; test: Ratio of MIC for methicillin-resistant Staphylococcus aureus MW2 to MEC for methicillin-resistant Staphylococcus aureus MW2 infected in young adult stage of Caenorhabditis elegans glp-4(bn2);sek-1 (km4); type: functional
Summary of the method: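 The MW2 MIC was measured in Müller-Hinton broth. For the MEC, young adult glp-4(bn2);sek-1(km4) worms were co-inoculated with MW2 in 384-well plates with 2-fold dilutions (0.78–100 µg/mL), with DMSO at or below 1%. Dead worms were stained with Sytox Orange. Survival was taken as […] per well.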

[24] = tested on: Staphylococcus aureus; test: as §3, with “survival at 0.78 to 25 ug/ml” for “survival”, “analysis relative to control” for “analysis”; type: functional; summary of the method: as §4
[25] = tested on: Pseudomonas aeruginosa; test: Ratio of MIC for Pseudomonas aeruginosa PA14 in absence of 64 ug/ml efflux pump inhibitor PAbetaN to MIC for Pseudomonas aeruginosa PA14 in presence of 64 ug/ml efflux pump inhibitor PAbetaN; type: functional
[26] = Hemolytic activity in sheep erythrocytes at 0.063 to 64 ug/ml after 1 hr; type: ADME, cell-based, Ovis aries; conditions: erythrocyte
Summary of the method: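 Sheep red blood cells exposed 1 hour to serial dilutions (0.063–64 µg/ml); Triton X-100 at 0.001–1% as positive control; hemolysis scored visually and confirmed by absorbance at 540 nm.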

[27] = tested on: Staphylococcus aureus; test: Ratio of MBC to MIC for methicillin-resistant Staphylococcus aureus MW2; type: functional
[28] = tested on: Enterobacter sp.; test: Ratio of MIC for Enterobacter sp. KCTC 2625 in absence of 64 ug/ml efflux pump inhibitor PAbetaN to MIC for Enterobacter sp. KCTC 2625 in presence of 64 ug/ml efflux pump inhibitor PAbetaN; type: functional
[29] = tested on: Klebsiella pneumoniae; test: Antibacterial activity against Klebsiella pneumoniae ATCC 77326 after overnight incubation by broth microdilution method in presence of 64 ug/ml efflux pump inhibitor PAbetaN; type: functional
[30] = tested on: Acinetobacter baumannii; test: Antibacterial activity against Acinetobacter baumannii ATCC 17978 after overnight incubation by microplate checkerbroad assay in presence of polymyxin B; type: functional; summary of the method: as §1
[31] = tested on: Klebsiella pneumoniae; test: Antibacterial activity against Klebsiella pneumoniae ATCC 77326 assessed as growth inhibition at 64 ug/ml after overnight incubation by broth microdilution method; type: functional, organism-based
[32] = tested on: Pseudomonas aeruginosa; test: Antibacterial activity against Pseudomonas aeruginosa PA14 assessed as growth inhibition at 64 ug/ml after overnight incubation by broth microdilution method; type: functional, organism-based
[33] = tested on: Acinetobacter baumannii; test: Antibacterial activity against Acinetobacter baumannii ATCC 17978 assessed as growth inhibition at 64 ug/ml after overnight incubation by broth microdilution method; type: functional, organism-based
[34] = tested on: Enterobacter sp.; test: Antibacterial activity against Enterobacter sp. KCTC 2625 assessed as growth inhibition at 64 ug/ml after overnight incubation by broth microdilution method; type: functional, organism-based
[35] = tested on: Klebsiella pneumoniae; test: Antibacterial activity against Klebsiella pneumoniae ATCC 77326 after overnight incubation by microplate checkerbroad assay in presence of PSPC; type: functional, organism-based; summary of the method: as §1
[36] = tested on: Acinetobacter baumannii; test: Antibacterial activity against Acinetobacter baumannii ATCC 17978 after overnight incubation by microplate checkerbroad assay in presence of PSPC; type: functional, organism-based
Summary of the method: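 Checkerboard microplate growth inhibition. PSPC at final 1–64 µg/mL combined with polymyxin B at final 0.063–64 µg/mL. The lowest concentrations inhibiting growth alone and in combination were used to calculate the FIC index.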

Molecule: N#Cc1nccnc1[S+]([O-])c1ccccc1 (stereo not drawn)
- MIC [1]: 8 µg/mL (≈ 34.9 µM)
- MIC [2]: > 64 µg/mL
- MIC [3]: 64 µg/mL (≈ 279 µM)
- MIC [4]: 32 µg/mL (≈ 140 µM)
- MIC [5]: > 64 µg/mL
- MIC [6]: 4 µg/mL (≈ 17.4 µM)

Molecule: N#Cc1nccnc1S(=O)(=O)c1ccccc1
- Activity [7]: Dose-dependent effect
- fractional inhibitory concentration index (FICI) [8]: 0.141
- MIC ([8]; Klebsiella pneumoniae, ATCC 77326): 1 µg/mL
- Ratio [9]: 8
- Activity [10]: 100%
- MIC [11]: 8 µg/mL
- MIC [1]: 8 µg/mL (≈ 32.6 µM)
- MBC [12]: 16 µg/mL (≈ 65.2 µM)
- MIC [2]: > 64 µg/mL
- viability at 24 h [13]: 90%
- MIC [3]: 64 µg/mL (≈ 261 µM)
- MIC [14]: 16 µg/mL
- mortality [15]: 69%
- MIC [4]: 32 µg/mL (≈ 130 µM)
- Activity [16]: Dose-dependent effect
- minimal effective concentration [17]: ≤ 0.78 µg/mL
- MIC [5]: > 64 µg/mL
- MIC [18]: 4 µg/mL
- Ratio [19]: 8
- survival at 50 µg/mL [20]: 46%
- MIC [6]: 4 µg/mL (≈ 16.3 µM)
- viability at 24 h, 64 ug/ml [21]: 8.5%
- survival at 100 µg/mL [22]: 16%
- Ratio [23]: >=5
- Survival [24]: >90%
- Ratio [25]: >4
- Activity [26]: Non-toxic
- Ratio [27]: 4
- Ratio [28]: >8
- MIC [29]: 8 µg/mL
- fractional inhibitory concentration index (FICI) [30]: 0.375
- MIC ([30]; Acinetobacter baumannii, ATCC 17978): 4 µg/mL

Molecule: CN[C@H](CC(C)C)C(=O)N[C@H]1C(=O)N[C@@H](CC(N)=O)C(=O)N[C@H]2C(=O)N[C@H]3C(=O)N[C@H](C(=O)N[C@H](C(=O)O)c4cc(O)cc(O)c4-c4cc3ccc4O)[C@H](O)c3ccc(c(Cl)c3)Oc3cc2cc(c3O[C@@H]2O[C@H](CO)[C@@H](O)[C@H](O)[C@H]2O[C@H]2C[C@](C)(N)[C@H](O)[C@H](C)O2)Oc2ccc(cc2Cl)[C@H]1O [VANCOMYCIN]
- MIC [1]: 4 µg/mL (≈ 2.76 µM)
- survival at 50 µg/mL [20]: > 97%
- survival at 100 µg/mL [22]: > 97%
- Survival [24]: >90%

Molecule: N=C(N)NCCC[C@H](NC(=O)[C@@H](N)Cc1ccccc1)C(=O)Nc1ccc2ccccc2c1 (H-Phe-Arg-βNA)
- growth inhibition (GI) [31]: inactive
- growth inhibition (GI) [32]: inactive
- growth inhibition (GI) [33]: inactive
- growth inhibition (GI) [34]: inactive

Molecule: N#Cc1nccnc1Sc1ccccc1
- MIC [1]: > 64 µg/mL
- MIC [2]: > 64 µg/mL
- MIC [3]: > 64 µg/mL
- MIC [4]: > 64 µg/mL
- MIC [5]: > 64 µg/mL
- MIC [6]: > 64 µg/mL

Molecule: POLYMYXIN B
- MIC [2]: 2 µg/mL
- MIC [3]: 16 µg/mL
- MIC [4]: 0.5 µg/mL
- MIC [5]: 32 µg/mL
- MIC [35]: 2 µg/mL
- MIC [36]: 0.125 µg/mL
